The target of assay [1] is T1, Integrin alpha-4/beta-1 (Homo sapiens, UniProt P05556+P13612). Put plainly: Inhibition of human alpha4beta1 integrin expressed in human Jurkat cells assessed as inhibition of cell adhesion to VCAM-1. The format is cell-based. In a few lines: (§1)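 Cell adhesion inhibition assay, run on Jurkat with VCAM-1, RPMI8866, K562 or SK-MEL-24 cells. Each experiment was run in quadruplicate and repeated at least three times.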

Assay [2] has as its target Integrin alpha-5/beta-1 (Homo sapiens, UniProt P05556+P08648). Put plainly: Inhibition of human alpha5beta1 integrin expressed in human K-562 cells assessed as inhibition of cell adhesion to fibronectin. It is filed as cell-based, K562. In a few lines: as §1
A short description of assay [3]: Inhibition of human […] integrin expressed in human Jurkat cells assessed as inhibition of cell adhesion to ICAM1. The format is cell-based.
The target in assay [4] is T2, Integrin alpha-4/beta-7 (Homo sapiens, UniProt P13612+P26010).
T2 sequence (P13612 whole entry): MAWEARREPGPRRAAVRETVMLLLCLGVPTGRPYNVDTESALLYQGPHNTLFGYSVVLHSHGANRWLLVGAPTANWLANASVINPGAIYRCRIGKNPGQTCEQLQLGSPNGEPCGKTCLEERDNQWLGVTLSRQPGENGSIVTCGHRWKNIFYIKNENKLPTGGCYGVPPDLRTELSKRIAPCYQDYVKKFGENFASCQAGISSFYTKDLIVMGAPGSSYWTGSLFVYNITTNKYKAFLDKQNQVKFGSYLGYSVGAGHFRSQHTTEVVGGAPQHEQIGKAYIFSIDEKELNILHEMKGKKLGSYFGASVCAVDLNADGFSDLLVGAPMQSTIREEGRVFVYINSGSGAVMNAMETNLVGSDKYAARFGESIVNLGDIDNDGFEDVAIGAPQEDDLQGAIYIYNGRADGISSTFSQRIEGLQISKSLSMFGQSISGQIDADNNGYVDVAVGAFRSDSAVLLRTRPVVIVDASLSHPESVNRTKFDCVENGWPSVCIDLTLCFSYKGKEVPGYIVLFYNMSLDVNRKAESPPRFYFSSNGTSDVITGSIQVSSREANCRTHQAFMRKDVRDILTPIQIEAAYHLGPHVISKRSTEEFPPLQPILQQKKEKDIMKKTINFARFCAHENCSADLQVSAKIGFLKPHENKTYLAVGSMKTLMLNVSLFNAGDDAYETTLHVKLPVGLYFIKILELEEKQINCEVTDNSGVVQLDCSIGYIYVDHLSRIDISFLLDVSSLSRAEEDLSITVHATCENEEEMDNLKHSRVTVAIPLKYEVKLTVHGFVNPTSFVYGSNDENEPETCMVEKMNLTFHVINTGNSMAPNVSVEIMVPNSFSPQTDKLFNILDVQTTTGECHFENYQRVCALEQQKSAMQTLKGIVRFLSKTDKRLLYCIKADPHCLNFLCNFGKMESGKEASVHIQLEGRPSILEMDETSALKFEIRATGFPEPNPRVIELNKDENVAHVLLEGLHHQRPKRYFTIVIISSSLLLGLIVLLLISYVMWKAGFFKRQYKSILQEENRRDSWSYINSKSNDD
T2 sequence (P26010 whole entry): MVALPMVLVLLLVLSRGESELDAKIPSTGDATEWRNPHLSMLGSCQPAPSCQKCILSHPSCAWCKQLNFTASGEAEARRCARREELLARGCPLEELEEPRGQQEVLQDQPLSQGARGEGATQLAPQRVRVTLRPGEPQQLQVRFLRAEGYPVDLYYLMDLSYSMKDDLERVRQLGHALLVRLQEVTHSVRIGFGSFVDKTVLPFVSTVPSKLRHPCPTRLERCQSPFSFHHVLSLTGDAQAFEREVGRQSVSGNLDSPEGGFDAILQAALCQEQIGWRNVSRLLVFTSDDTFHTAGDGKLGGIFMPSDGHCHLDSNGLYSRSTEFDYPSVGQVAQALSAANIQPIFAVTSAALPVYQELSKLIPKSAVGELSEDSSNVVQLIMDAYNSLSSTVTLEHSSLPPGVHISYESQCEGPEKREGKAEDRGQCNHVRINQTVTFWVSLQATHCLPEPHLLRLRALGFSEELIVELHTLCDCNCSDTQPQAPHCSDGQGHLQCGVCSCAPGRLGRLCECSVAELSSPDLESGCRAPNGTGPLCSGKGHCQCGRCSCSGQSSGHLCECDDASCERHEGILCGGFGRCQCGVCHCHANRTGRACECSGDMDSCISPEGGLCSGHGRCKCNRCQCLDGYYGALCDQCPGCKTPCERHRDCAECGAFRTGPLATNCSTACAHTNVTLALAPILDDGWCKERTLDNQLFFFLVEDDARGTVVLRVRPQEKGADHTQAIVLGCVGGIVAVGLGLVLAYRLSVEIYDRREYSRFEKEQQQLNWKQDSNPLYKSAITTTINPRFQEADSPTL
In words: Inhibition of human alpha4beta7 integrin expressed in human RPMI8866 cells assessed as inhibition of cell adhesion to MadCam1. The format is cell-based. In a few lines: as §1

The target of assay [5] is T1, Integrin alpha-4/beta-1. In words: Antagonist activity at human alpha4beta1integrin in human Jurkat cells assessed as reduction of VCAM-1-induced ERK1/2 phosphorylation after 60 mins by Western blot analysis. It is filed as cell-based. In outline: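 Jurkat cells were serum-starved for 16 h in RPMI-1640 with 1% FBS, then preincubated with compound in suspension for 60 min. They were then kept in suspension or plated on VCAM-1-coated wells, with poly-L-lysine as the nonspecific substrate. After 60 min the cells were lysed and Western blotted for pERK1/2 and total ERK1/2. Densitometry normalized pERK1/2 to tERK1/2 (mean ± SEM, n = 6). IC50 came from a separate concentration series.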
In general terms: Immunoblotting shows a protein as a band on a membrane.

Assay [6] has as its target Integrin alpha-V/beta-3 (Homo sapiens, UniProt P05106+P06756). In words: Inhibition of human alphaVbeta3 integrin expressed in human SK-MEL-24 cells assessed as inhibition of cell adhesion to fibronectin.

pIC50: −log10 of the molar value.

T1 sequence (P05556 whole entry, one chain of several): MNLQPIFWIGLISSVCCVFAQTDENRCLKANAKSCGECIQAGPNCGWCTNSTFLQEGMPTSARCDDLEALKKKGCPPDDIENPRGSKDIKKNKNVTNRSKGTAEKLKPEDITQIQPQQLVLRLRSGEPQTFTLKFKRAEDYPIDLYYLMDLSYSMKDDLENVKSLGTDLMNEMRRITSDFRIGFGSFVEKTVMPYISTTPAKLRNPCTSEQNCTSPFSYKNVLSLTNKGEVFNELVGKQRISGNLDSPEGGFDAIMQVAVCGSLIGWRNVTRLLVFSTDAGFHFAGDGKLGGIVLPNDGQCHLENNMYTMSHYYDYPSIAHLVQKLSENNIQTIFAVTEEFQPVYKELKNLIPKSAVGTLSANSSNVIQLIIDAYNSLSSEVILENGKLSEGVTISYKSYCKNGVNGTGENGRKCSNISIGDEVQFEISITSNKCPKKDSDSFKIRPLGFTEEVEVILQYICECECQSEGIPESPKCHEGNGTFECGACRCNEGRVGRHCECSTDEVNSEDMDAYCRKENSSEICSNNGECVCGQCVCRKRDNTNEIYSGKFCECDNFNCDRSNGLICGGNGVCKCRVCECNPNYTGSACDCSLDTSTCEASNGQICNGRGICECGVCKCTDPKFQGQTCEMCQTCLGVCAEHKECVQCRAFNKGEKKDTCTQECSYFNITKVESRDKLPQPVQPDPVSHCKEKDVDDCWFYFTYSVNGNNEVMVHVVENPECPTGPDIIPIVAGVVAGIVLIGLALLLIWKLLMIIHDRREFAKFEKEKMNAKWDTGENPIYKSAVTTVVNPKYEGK
Sequence of Integrin alpha-V/beta-3 (P05106 27-788 limits assumed): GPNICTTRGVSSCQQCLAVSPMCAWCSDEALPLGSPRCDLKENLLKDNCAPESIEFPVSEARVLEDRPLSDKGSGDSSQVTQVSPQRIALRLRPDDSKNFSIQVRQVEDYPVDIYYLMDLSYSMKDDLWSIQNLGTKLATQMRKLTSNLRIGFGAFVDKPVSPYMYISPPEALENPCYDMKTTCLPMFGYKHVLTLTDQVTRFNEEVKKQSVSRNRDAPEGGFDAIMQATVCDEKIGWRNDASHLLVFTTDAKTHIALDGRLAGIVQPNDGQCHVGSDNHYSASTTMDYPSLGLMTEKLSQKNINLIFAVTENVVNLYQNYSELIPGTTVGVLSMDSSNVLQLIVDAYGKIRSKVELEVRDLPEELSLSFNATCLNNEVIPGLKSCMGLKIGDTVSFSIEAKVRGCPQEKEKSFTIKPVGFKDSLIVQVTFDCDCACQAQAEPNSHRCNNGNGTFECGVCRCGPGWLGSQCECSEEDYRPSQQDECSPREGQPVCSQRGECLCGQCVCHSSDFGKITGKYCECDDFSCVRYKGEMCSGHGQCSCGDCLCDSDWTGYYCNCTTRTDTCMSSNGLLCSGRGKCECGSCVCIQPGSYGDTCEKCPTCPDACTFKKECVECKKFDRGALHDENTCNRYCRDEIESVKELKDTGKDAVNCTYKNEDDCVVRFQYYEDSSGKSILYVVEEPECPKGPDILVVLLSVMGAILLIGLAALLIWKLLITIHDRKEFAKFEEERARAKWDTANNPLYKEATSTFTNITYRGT
Sequence of Integrin alpha-V/beta-3 (P06756 31-889 limits assumed): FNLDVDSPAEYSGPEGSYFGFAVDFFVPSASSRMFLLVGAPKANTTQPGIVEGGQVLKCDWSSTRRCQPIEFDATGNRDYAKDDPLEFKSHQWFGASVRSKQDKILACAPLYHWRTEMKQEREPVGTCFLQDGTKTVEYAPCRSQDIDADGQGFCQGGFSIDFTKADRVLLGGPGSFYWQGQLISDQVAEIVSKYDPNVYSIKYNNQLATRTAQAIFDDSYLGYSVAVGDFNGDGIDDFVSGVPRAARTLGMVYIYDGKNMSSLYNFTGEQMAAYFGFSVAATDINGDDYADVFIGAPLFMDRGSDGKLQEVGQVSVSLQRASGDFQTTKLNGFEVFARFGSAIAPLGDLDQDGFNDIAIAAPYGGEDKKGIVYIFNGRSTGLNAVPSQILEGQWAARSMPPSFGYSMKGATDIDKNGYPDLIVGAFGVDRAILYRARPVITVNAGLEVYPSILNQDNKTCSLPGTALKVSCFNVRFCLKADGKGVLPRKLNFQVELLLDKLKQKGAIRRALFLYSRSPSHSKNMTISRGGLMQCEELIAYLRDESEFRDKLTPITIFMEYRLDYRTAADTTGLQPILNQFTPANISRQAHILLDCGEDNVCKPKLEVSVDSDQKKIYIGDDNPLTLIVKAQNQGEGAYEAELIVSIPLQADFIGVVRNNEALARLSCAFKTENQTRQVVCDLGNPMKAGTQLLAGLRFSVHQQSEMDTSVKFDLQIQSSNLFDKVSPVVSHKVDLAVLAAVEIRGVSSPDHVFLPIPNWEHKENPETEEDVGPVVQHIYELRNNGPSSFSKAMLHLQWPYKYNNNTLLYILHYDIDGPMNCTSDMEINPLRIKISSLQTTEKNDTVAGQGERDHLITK
Sequence of Integrin alpha-V/beta-3 (P06756 891-1048 limits assumed): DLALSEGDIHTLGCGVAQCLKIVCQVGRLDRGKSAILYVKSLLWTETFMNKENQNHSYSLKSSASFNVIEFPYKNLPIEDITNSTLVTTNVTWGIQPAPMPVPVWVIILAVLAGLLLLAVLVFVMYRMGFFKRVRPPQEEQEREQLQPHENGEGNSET
Sequence of Integrin alpha-5/beta-1 (P05556 21-798 limits assumed): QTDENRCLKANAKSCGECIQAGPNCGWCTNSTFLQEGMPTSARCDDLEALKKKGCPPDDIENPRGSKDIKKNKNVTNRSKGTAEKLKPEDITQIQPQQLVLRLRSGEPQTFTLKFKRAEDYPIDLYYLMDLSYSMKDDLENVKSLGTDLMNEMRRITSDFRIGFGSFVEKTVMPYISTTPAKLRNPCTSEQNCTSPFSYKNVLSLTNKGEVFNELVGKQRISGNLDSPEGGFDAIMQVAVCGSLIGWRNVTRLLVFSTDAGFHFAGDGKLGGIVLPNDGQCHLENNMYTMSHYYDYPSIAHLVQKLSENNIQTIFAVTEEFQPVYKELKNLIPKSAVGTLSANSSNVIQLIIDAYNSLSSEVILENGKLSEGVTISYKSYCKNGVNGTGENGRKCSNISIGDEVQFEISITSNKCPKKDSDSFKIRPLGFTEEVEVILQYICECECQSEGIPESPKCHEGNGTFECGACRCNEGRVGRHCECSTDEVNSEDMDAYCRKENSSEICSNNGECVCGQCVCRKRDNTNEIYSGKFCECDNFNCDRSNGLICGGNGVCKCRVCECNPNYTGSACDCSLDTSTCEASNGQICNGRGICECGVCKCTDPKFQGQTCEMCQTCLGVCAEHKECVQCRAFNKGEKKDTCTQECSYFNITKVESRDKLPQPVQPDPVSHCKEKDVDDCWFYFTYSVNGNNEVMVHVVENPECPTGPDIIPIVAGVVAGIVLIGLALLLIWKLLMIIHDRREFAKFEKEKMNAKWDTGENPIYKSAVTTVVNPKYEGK
Sequence of Integrin alpha-5/beta-1 (P08648 42-894 limits assumed): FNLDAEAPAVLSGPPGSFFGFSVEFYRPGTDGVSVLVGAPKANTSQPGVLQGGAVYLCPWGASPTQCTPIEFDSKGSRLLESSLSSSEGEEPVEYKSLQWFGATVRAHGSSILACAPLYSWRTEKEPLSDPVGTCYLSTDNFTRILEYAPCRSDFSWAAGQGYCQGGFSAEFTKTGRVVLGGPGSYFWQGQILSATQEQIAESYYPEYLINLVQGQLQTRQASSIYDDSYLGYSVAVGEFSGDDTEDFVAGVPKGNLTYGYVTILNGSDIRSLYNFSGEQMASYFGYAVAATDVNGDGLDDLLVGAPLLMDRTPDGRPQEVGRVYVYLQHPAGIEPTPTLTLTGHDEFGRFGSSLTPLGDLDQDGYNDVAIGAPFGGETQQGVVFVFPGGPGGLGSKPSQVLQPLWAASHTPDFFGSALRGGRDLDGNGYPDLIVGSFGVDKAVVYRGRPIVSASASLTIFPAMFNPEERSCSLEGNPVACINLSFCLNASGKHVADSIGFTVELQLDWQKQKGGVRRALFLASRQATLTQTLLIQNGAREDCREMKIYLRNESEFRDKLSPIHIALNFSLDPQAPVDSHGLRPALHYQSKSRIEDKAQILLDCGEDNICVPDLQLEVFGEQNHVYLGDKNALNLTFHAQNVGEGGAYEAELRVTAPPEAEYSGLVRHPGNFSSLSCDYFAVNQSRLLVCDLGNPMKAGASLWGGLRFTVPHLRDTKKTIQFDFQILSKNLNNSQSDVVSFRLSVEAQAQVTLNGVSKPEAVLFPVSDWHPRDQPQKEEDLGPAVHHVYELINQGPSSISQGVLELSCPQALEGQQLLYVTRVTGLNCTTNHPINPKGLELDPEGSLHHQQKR
Sequence of Integrin alpha-5/beta-1 (P08648 895-1049 limits assumed): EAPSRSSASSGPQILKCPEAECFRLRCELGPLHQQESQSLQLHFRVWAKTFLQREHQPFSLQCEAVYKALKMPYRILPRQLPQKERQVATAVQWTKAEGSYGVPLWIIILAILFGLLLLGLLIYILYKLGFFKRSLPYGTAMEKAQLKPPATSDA

On to `Cc1ccccc1NC(=O)N1CC=C(C(=O)NCc2ccc(NC(=O)CC(=O)O)cc2)[C@@H]1C(C)C`, for which the pIC50 – broadly, the IC50 on a negative log10 scale, so that one unit is a factor of ten – in assay [1] is 6.96.

For the molecule `Cc1ccccc1NC(=O)N1CC=C(C(=O)NCc2ccc(NC(=O)CC(=O)O)cc2)[C@H]1C(C)C`, in assay [1], the negative-log IC50 (pIC50) is 6.60.

As for `Cc1ccccc1NC(=O)Nc1ccc(CNC(=O)C2=CCN(C(=O)CC(=O)O)[C@H]2C(C)C)cc1`, the pIC50 in assay [1] was less than 6.00.

Turning to `Cc1ccccc1NC(=O)Nc1ccc(CNC(=O)C2=CCN(C(=O)CC(=O)O)[C@@H]2C(C)C)cc1`, the negative-log IC50 (pIC50) in assay [1] is 8.00; in assay [2], less than 6.00; in assay [3] it was less than 6.00; in assay [4], 6.57; in assay [5], 8.00; in assay [6], less than 6.00.

For the molecule `Cc1ccccc1NC(=O)Nc1ccc(CNC(=O)C2=CCN(C(=O)CC(=O)O)[C@H]2C2CCCCC2)cc1`, the pIC50 in assay [1] is less than 6.00.

For `Cc1ccccc1NC(=O)Nc1ccc(CNC(=O)C2=CCN(C(=O)CC(=O)O)[C@@H]2C2CCCCC2)cc1`, the pIC50 is 7.21 in assay [1]; less than 6.00 in assay [2]; less than 6.00 in assay [3]; 6.46 in assay [4]; 6.88 in assay [5]; less than 6.00 in assay [6].

The values above are taken from ChEMBL document CHEMBL3588829, “Dehydro-β-proline Containing α4β1 Integrin Antagonists: Stereochemical Recognition in Ligand-Receptor Interplay” (ACS Med Chem Lett, 2015).
